In the M2OR odorant receptor database:

Experiments:
Settings in all cases: stereoisomer not certain
OR10A2 (Homo sapiens) = target: T1, OR10A2 (Homo sapiens) (UniProt Q9H208)
T1 sequence (whole entry): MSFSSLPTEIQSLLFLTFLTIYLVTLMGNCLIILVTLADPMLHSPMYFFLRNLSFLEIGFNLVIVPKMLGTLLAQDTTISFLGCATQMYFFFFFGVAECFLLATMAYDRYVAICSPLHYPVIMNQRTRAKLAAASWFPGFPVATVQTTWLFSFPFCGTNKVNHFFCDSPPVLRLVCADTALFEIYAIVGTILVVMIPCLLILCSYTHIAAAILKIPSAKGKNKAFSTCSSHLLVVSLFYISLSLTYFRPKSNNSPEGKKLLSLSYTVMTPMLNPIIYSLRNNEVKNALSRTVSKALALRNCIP
Method in brief: (§1)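 Assay methods differ from source to source, frequently being transient luciferase assays in mammalian cell lines. For each receptor–molecule pair, the label responsive (active) applies when the original authors judged the measured signal statistically different from baseline, and non-responsive (inactive) applies otherwise.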

OR10A3 (Homo sapiens) = target: T2, OR10A3 (Homo sapiens) (UniProt P58181)
T2 sequence (whole entry): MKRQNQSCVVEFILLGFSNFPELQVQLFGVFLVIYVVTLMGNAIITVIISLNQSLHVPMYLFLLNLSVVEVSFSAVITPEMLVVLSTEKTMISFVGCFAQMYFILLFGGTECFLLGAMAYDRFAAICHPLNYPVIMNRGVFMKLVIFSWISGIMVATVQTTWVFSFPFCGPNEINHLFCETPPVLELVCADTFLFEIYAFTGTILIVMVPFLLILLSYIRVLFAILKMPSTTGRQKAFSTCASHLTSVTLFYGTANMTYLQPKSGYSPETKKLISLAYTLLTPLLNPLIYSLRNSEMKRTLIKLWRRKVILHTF
Method in brief: as §1

OR10A4 (Homo sapiens) = target: T3, OR10A4 (Homo sapiens) (UniProt Q9H209)
T3 sequence (whole entry): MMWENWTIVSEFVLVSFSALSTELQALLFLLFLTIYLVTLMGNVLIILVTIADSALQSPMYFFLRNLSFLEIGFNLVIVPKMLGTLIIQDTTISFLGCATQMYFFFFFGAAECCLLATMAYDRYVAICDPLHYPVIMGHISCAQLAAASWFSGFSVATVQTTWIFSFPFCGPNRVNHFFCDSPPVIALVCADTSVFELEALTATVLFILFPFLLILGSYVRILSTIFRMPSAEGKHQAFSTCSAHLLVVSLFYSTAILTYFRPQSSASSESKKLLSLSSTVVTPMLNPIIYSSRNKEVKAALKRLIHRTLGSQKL
Method in brief: as §1

OR10A5 (Homo sapiens) = target: T4, OR10A5 (Homo sapiens) (UniProt Q9H207)
T4 sequence (whole entry): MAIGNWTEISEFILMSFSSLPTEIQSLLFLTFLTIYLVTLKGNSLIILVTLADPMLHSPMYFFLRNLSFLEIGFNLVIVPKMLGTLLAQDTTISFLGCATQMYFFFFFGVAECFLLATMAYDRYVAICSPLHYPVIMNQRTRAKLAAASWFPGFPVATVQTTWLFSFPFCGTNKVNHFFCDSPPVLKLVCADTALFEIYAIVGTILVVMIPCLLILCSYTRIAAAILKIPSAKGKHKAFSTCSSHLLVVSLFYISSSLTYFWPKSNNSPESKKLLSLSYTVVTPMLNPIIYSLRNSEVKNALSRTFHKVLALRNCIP
Method in brief: as §1

OR10A6 (Homo sapiens) = target: T5, OR10A6 (Homo sapiens) (UniProt Q8NH74)
T5 sequence (whole entry): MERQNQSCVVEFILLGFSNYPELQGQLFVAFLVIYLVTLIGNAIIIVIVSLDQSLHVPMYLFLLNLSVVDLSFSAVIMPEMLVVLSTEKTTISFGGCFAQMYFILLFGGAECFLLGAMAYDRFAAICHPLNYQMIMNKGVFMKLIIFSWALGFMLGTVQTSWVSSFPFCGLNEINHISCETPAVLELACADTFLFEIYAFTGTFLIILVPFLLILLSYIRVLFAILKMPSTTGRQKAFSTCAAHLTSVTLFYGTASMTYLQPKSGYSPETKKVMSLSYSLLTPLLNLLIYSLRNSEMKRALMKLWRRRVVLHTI
Method in brief: as §1

OR10A7 (Homo sapiens) = target: T6, OR10A7 (Homo sapiens) (UniProt Q8NGE5)
T6 sequence (whole entry): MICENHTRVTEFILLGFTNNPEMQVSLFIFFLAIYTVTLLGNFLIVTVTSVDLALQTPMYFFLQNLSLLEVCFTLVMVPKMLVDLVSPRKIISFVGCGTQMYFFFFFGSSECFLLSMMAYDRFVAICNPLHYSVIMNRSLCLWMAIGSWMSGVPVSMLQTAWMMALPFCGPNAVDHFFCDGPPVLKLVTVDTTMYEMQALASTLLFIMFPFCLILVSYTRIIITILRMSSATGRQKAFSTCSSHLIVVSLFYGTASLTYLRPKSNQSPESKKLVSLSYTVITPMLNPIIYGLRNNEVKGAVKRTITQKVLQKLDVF
Method in brief: as §1

OR10AD1 (Homo sapiens) = target: T7, OR10AD1 (Homo sapiens) (UniProt Q8NGE0)
T7 sequence (whole entry): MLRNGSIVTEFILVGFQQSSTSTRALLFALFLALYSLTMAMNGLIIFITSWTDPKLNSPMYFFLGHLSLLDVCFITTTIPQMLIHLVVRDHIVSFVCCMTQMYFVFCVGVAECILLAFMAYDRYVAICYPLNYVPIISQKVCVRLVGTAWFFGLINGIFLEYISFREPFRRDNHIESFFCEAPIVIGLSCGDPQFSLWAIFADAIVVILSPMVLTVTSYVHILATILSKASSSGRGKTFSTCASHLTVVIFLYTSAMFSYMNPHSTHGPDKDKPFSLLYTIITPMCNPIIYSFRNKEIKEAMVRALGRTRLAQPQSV
Method in brief: as §1

OR10AG1 (Homo sapiens) = target: T8, OR10AG1 (Homo sapiens) (UniProt Q8NH19)
T8 sequence (whole entry): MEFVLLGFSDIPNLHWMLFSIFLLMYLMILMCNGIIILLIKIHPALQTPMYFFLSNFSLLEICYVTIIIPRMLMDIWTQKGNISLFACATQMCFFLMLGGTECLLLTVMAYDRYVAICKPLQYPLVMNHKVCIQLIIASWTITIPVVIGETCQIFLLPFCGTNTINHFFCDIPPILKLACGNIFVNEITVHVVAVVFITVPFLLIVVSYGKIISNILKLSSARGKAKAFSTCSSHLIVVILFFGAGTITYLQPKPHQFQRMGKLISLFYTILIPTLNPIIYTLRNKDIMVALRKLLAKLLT
Method in brief: as §1

OR10C1 (Homo sapiens) = target: T9, OR10C1 (Homo sapiens) (UniProt Q96KK4)
T9 sequence (whole entry): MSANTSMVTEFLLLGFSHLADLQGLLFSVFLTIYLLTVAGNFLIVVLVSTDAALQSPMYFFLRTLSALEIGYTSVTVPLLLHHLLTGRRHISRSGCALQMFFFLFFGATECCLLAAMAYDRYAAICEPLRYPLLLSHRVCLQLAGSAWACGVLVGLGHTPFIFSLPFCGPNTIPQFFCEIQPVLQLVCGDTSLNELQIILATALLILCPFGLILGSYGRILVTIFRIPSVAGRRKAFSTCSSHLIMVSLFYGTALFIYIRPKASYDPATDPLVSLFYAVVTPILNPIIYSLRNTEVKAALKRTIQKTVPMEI
Method in brief: as §1

OR10D3 (Homo sapiens) = target: T10, OR10D3 (Homo sapiens) (UniProt Q8NH80)
T10 sequence (whole entry): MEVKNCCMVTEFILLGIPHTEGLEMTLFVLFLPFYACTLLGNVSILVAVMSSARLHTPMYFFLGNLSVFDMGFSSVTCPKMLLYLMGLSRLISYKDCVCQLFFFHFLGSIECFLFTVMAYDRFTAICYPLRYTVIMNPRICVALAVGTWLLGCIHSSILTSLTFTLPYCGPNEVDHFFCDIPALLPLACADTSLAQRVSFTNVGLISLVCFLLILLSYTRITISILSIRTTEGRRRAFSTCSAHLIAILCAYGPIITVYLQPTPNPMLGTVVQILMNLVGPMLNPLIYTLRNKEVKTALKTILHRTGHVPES
Method in brief: as §1

O5AN1 = test system: T11, O5AN1
T11 sequence (whole entry): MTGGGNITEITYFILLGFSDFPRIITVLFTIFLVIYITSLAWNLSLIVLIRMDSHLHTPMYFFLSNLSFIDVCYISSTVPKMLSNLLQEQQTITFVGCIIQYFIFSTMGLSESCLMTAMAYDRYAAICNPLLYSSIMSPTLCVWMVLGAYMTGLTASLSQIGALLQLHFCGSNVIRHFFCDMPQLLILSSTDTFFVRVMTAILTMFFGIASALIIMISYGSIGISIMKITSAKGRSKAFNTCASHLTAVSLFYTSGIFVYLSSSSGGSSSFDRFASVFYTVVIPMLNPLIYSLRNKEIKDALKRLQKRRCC
Method in brief: as §1

| SMILES | odorant receptor agonist call (OR10A2 (Homo sapiens)) | odorant receptor agonist call (OR10A3 (Homo sapiens)) | odorant receptor agonist call (OR10A4 (Homo sapiens)) | odorant receptor agonist call (OR10A5 (Homo sapiens)) | odorant receptor agonist call (OR10A6 (Homo sapiens)) | odorant receptor agonist call (OR10A7 (Homo sapiens)) | odorant receptor agonist call (OR10AD1 (Homo sapiens)) | odorant receptor agonist call (OR10AG1 (Homo sapiens)) | odorant receptor agonist call (OR10C1 (Homo sapiens)) | odorant receptor agonist call (OR10D3 (Homo sapiens)) | odorant receptor agonist call (O5AN1) |
| --- | --- | --- | --- | --- | --- | --- | --- | --- | --- | --- | --- |
| CCCCCC(S)C(C)CO (stereo unspecified) | inactive | inactive | inactive | inactive | inactive | inactive | inactive | inactive | inactive | inactive | – |
| CC1CCCCCCCCCCCC(=O)C1 (stereo unspecified) | – | – | – | – | – | – | – | – | – | – | active |
